This note sets out measurements from ChEMBL document CHEMBL4219229, “Synthesis and antiproliferative activity of derivatives of the phyllanthusmin class of arylnaphthalene lignan lactones” (Bioorg Med Chem, 2018).

Activity calls are given as the source filed them. The calls are words filed in the database; no cut-off is given here.

One assay has as its system HT-29. Description: Cytotoxicity against human HT-29 cells measured after 24 to 72 hrs by SRB assay. It counts as functional, cell-based. Put shortly:
(§1)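 Cells from ATCC: HT-29 in RPMI 1640 with 10% FBS and 1% P/S; OVCAR3 in RPMI 1640 with 20% FBS, 1% P/S and 10 µg/mL insulin. Both kept at 37°C in 5% CO₂ and passaged at most 20 times. Seeded at 2,500–5,000 cells/well, attached overnight, then treated 24, 48 or 72 h (DMSO final 0.25%). Fixed, SRB-stained protein read out; normalized to vehicle; IC₅₀ from dose-response curves.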

The test system of another assay is OVCAR-3. Description: Cytotoxicity against human OVCAR3 cells measured after 24 to 72 hrs by SRB assay. It counts as functional, cell-based. Put shortly:
as §1

For another assay, the system named is MDA-MB-435. The experiment in a line: Cytotoxicity against human MDA-MB-435 cells after 72 hrs by CellTiter96 AQueous one solution cell proliferation assay. It counts as functional, cell-based. The note with it: MDA-MB-435, 72 h.
The test system of another assay is MDA-MB-231. Description: Cytotoxicity against human MDA-MB-231 cells after 72 hrs by CellTiter96 AQueous one solution cell proliferation assay. It counts as functional, cell-based. The note with it: MDA-MB-231, 72 h.
Assay [1] in a line: Selectivity ratio of IC50 for human OVCAR3 cells to IC50 for human HT-29 cells. It counts as functional.
For assay [2], the target named is DNA topoisomerase 2-alpha (Homo sapiens) (UniProt P11388). The experiment in a line: Inhibition of full-length recombinant human topoisomerase-2alpha expressed in yeast expression system assessed as reduction in enzyme-mediated supercoiled pBR322 DNA relaxation at 50 to 100 uM measured after 15 mins by ethidium bromide staining based agarose gel electrophoresis. Put shortly:
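Topo IIα (125 ng) with 150 ng negatively supercoiled pBR322 and 1 mM ATP in 10 mM Tris-HCl pH 8.0, 50 mM KCl, 50 mM NaCl, 0.1 mM EDTA, 5 mM MgCl₂, 2.5% glycerol, drug in DMSO; started with enzyme, 15 min at 37°C, SDS/EDTA stop. Products resolved on 1% TBE agarose, ethidium bromide stained, imaged under UV.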

A further assay deals with K562. The experiment in a line: Cytotoxicity against human etoposide-sensitive K562 cells after 72 hrs by CellTiter96 AQueous one solution cell proliferation assay. It counts as functional, cell-based. The note with it: K562, 72 h. Put shortly:
(§2)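 K562 and etoposide-resistant K/VP.5 cells (~1/5 topo IIα level) in suspension at 7.5 × 10⁴ cells/ml exposed to DMSO vehicle or serial compound concentrations (final DMSO 0.5%), triplicate wells; 72 hr at 37°C, then MTS reagent 1 hr at 37°C, absorbance 490 nm. IC₅₀ from four-parameter logistic fit; relative resistance = IC₅₀ K/VP.5 ÷ IC₅₀ K562; n = separate-day repeats.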

Assay [3] in a line: Cytotoxicity against human K/VP.5 cells after 72 hrs by CellTiter96 AQueous one solution cell proliferation assay. The note with it: K/VP.5, 72 h. It counts as functional, cell-based. Put shortly:
as §2

Assay [4] is described as follows: Resistance index, ratio of IC50 for human K/VP.5 cells to IC50 for human etoposide-sensitive K562 cells. It counts as functional. Put shortly:
as §2

Assay [5] addresses DNA topoisomerase 2-alpha (Homo sapiens) (UniProt P11388). The note with it: 100 uM.

DNA topoisomerase 2-alpha (Homo sapiens), sequence (P11388 whole entry): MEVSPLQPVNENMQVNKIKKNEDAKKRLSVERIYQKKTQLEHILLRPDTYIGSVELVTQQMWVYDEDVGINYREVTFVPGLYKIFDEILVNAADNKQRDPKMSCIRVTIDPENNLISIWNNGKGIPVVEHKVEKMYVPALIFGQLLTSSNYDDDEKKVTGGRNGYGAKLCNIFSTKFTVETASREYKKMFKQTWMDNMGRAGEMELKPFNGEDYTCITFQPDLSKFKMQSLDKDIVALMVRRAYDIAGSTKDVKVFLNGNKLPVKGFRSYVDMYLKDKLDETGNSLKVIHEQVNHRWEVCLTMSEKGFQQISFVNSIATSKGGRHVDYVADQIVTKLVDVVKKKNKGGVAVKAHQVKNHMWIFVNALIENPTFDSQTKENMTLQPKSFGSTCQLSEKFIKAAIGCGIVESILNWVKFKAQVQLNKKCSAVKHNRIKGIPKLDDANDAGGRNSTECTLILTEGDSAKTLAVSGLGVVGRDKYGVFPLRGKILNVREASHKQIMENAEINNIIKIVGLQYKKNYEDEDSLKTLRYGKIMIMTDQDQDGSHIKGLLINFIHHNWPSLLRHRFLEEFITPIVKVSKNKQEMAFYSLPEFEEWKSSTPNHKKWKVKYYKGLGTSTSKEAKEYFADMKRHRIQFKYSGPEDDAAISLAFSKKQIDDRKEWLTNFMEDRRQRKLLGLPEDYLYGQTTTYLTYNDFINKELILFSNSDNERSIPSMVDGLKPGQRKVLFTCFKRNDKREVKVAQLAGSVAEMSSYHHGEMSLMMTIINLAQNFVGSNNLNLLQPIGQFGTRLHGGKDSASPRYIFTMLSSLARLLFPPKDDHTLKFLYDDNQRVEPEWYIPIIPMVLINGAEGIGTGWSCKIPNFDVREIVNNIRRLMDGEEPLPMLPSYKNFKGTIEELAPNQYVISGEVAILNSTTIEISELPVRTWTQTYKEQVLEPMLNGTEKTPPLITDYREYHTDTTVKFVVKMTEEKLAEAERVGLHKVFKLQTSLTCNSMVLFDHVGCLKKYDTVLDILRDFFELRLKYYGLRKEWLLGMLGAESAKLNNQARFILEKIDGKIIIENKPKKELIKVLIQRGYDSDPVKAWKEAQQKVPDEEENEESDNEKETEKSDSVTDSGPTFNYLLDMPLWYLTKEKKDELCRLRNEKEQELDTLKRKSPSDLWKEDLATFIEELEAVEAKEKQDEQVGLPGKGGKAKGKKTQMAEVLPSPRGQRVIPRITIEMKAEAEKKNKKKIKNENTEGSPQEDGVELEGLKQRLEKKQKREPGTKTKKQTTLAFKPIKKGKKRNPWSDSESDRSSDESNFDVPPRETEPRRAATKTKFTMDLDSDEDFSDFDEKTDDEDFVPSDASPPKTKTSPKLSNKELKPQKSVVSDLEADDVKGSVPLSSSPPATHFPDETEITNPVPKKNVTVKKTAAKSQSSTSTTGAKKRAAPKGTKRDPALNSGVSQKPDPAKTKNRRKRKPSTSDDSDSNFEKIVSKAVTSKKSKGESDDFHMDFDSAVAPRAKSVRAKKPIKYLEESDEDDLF

A word on the IC50: it is the concentration that inhibits the measured activity by half. The low end stands for greater potency in that assay, the high end for weaker potency in that assay. Consider `COc1cc2c(O[C@@H]3OC[C@@H](O)[C@H](O)[C@H]3O)c3c(c(-c4ccc5c(c4)OCO5)c2cc1OC)C(=O)OC3`, for which the IC50 in the assay with HT-29 was found to be 1400 nM; in the assay with OVCAR-3, 690 nM.
The like results for `COc1cc2c(O[C@@H]3OC[C@H](OC(C)=O)[C@H](OC(C)=O)[C@H]3OC(C)=O)c3c(c(-c4ccc5c(c4)OCO5)c2cc1OC)COC3=O` were, in that order, 470 nM and more than 10000 nM.
`COc1cc2c(O[C@@H]3OC[C@H](O)[C@H](O)[C@H]3O)c3c(c(-c4ccc5c(c4)OCO5)c2cc1OC)C(=O)OC3` [ACUTISSIMALIGNAN A] came in with an IC50 with OVCAR-3 of 4800 nM.
For the compound `CC(=O)O[C@H]1C(=O)[C@@]2(C)[C@H]([C@H](OC(=O)c3ccccc3)[C@]3(O)C[C@H](OC(=O)[C@H](O)[C@@H](NC(=O)c4ccccc4)c4ccccc4)C(C)=C1C3(C)C)[C@]1(OC(C)=O)CO[C@@H]1C[C@@H]2O` [PACLITAXEL], the IC50 in the assay with HT-29 and in the assay with OVCAR-3 was 11 nM each time.
Take `CCOC(=O)c1c(C(=O)OCC)c(-c2ccc3c(c2)OCO3)c2cc(OC)c(OC)cc2c1O[C@@H]1OC[C@H](OC(C)=O)[C@H](OC(C)=O)[C@H]1OC(C)=O`: the IC50 in the assay on HT-29 and with OVCAR-3 was more than 10000 nM each time.
On to `COc1cc2c(O[C@H]3OC[C@@H](OC(C)=O)[C@@H](OC(C)=O)[C@@H]3OC(C)=O)c3c(c(-c4ccc5c(c4)OCO5)c2cc1OC)C(=O)OC3`, for which the IC50 in the assay with HT-29 came out at 46 nM; with OVCAR-3, 370 nM; with MDA-MB-435, 500 nM; in the assay on MDA-MB-231, 2200 nM.
Turning to `COc1cc2c(O[C@@H]3OC[C@@H](OC(C)=O)[C@H](OC(C)=O)[C@H]3OC(C)=O)c3c(c(-c4ccc5c(c4)OCO5)c2cc1OC)C(=O)OC3`, the IC50 was found to be 160 nM with HT-29, 570 nM in the assay on OVCAR-3, 230 nM with MDA-MB-435 and 5100 nM with MDA-MB-231.
As for `COc1cc2c(O[C@@H]3O[C@H](COC(C)=O)[C@@H](O[C@@H]4O[C@H](COC(C)=O)[C@H](OC(C)=O)[C@H](OC(C)=O)[C@H]4OC(C)=O)[C@H](OC(C)=O)[C@H]3OC(C)=O)c3c(c(-c4ccc5c(c4)OCO5)c2cc1OC)C(=O)OC3`, the IC50 in the assay with HT-29 is 2000 nM; in the assay with OVCAR-3, more than 10000 nM; with MDA-MB-435, more than 10000 nM; in the assay on MDA-MB-231, more than 10000 nM.
As for `COc1cc2c(O[C@@H]3OC[C@@H](OC)[C@H](OC)[C@H]3OC)c3c(c(-c4ccc5c(c4)OCO5)c2cc1OC)C(=O)OC3`, the IC50 came to 18 nM in the assay on HT-29, 7600 nM in the assay on OVCAR-3, 470 nM in the assay on K562 and 430 nM in assay [3]. Also, the “Ratio IC50” value in assay [1] is recorded as more than 400; in [4] it was 0.91. Moreover, the inhibition result in assay [2] is “Active”.
On to `COc1cc([C@@H]2c3cc4c(cc3[C@@H](O[C@@H]3O[C@@H]5CO[C@@H](C)O[C@H]5[C@H](O)[C@H]3O)[C@H]3COC(=O)[C@H]23)OCO4)cc(OC)c1O` [ETOPOSIDE], for which the IC50 in the assay on HT-29 turned out to be 15000 nM; in the assay on OVCAR-3 it was 2900 nM; in the assay with K562, 1220 nM; in [3], 35400 nM. In addition, in [4], the “Ratio IC50” value is on record as 28.98. The inhibition result in assay [5] is “Active”.
`COc1cc2c(O[C@@H]3OC[C@H](OC)[C@H](OC)[C@H]3OC)c3c(c(-c4ccc5c(c4)OCO5)c2cc1OC)C(=O)OC3`: the IC50 stood at 130 nM in the assay with HT-29; 810 nM in the assay on OVCAR-3; 140 nM in the assay on MDA-MB-435; 650 nM with MDA-MB-231; 1260 nM with K562; 1280 nM in assay [3]. Moreover, the inhibition result in assay [2] is “inactive”. The “Ratio IC50” value in [4] was 1.02.
Consider `COCc1c(C(=O)OC)c(-c2ccc3c(c2)OCO3)c2cc(OC)c(OC)cc2c1O[C@@H]1OC[C@@H](OC)[C@H](OC)[C@H]1OC`, for which the IC50 in the assay with HT-29 amounted to 1700 nM; in the assay on OVCAR-3 it was 450 nM.
Take `COc1cc2c(O[C@@H]3OC[C@H](OC(C)=O)[C@H](OC(C)=O)[C@H]3OC(C)=O)c3c(c(-c4ccc5c(c4)OCO5)c2cc1OC)C(=O)OC3`: the IC50 with HT-29 was found to be 140 nM; in the assay with OVCAR-3, 290 nM; in the assay on MDA-MB-435, 140 nM; in the assay on MDA-MB-231, 1000 nM; in the assay with K562, 850 nM; in [3], 920 nM. Further, the inhibition entry in assay [2] was “Active”. In addition, in assay [4], the “Ratio IC50” value was found to be 1.08.
In the case of `COc1cc2c(O[C@@H]3OC[C@H](OC(C)=O)[C@H](OC(C)=O)[C@H]3OC(C)=O)c3c(c(-c4ccc5c(c4)OCO5)c2cc1OC)COC3`, the IC50 with HT-29 was 1400 nM; with OVCAR-3, more than 10000 nM.
With `COc1cc2c(O)c3c(c(-c4ccc5c(c4)OCO5)c2cc1OC)C(=O)OC3` [DIPHYLLIN], the values for the IC50 (in the assay on K562; in [3]) were 2380 nM and 2310 nM, respectively. The “Ratio IC50” value in assay [4] was determined as 0.97.
